Experiments:
[1] = test system: Rattus norvegicus; assay: Effect on fatty acid composition in Wistar rat assessed as change in liver LCPUFA, n-6 level at dose equivalent to 85 umol of tetradecylthioacetic acid, po after 6 days; assay type: functional
Summary of the method: (§1)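 Male Wistar rats were gavaged once daily for 6 days with compound in 0.5% CMC at 85 or 250 µmol TTA-equivalent per animal. Controls received palmitic acid. Liver was homogenized in 0.25 M sucrose/10 mM HEPES pH 7.4/1 mM EDTA at 0-4 °C. Lipids were extracted with chloroform:methanol 2:1 and spiked with 21:0 internal standard. Fatty acids were BF3-methanol transesterified and quantified as wt%. Values are mean ± SD, n=5.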

[2] = test system: Rattus norvegicus; assay: Effect on fatty acid composition in Wistar rat assessed as change in plasma MUFA level at dose equivalent to 250 umol of tetradecylthioacetic acid, po after 6 days; assay type: functional
[3] = test system: Rattus norvegicus; assay: Effect on fatty acid composition in Wistar rat assessed as change in liver LCn-6/18:2 level at dose equivalent to 85 umol of tetradecylthioacetic acid, po after 6 days; assay type: functional; summary of the method: as §1
[4] = test system: Rattus norvegicus; assay: Effect on fatty acid composition in Wistar rat assessed as change in liver MUFA level at dose equivalent to 250 umol of tetradecylthioacetic acid, po after 6 days; assay type: functional; summary of the method: as §1
[5] = test system: Rattus norvegicus; assay: Plasma concentration in Wistar rat assessed as tetradecylthioacetic acid at dose equivalent to 85 umol of tetradecylthioacetic acid, po after 6 days; assay type: ADME, organism-based; settings: in vivo, 144 h
[6] = test system: Rattus norvegicus; assay: Effect on fatty acid composition in Wistar rat assessed as change in plasma saturated fatty acid level at dose equivalent to 250 umol of tetradecylthioacetic acid, po after 6 days; assay type: functional
[7] = test system: Rattus norvegicus; assay: Effect on fatty acid composition in Wistar rat assessed as change in liver 18;2, n-6 level at dose equivalent to 250 umol of tetradecylthioacetic acid, po after 6 days; assay type: functional; summary of the method: as §1
[8] = test system: Rattus norvegicus; assay: Induction of PPAR-alpha-regulated HMG-CoA synthase activity in po dosed Wistar rat after 6 days; assay type: functional, organism-based
Summary of the method: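 Wistar rats were gavaged daily for 6 days at 85 or 250 µmol TTA-equivalent in 0.5% CMC, with palmitic acid controls. HMG-CoA synthase activity was assayed in the liver postnuclear fraction by the Clinkenbeard method. Mean ± SD, 5 rats/group.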

[9] = test system: Rattus norvegicus; assay: Decrease in plasma triacylglycerol level in po dosed Wistar rat after 6 days; assay type: functional, organism-based
Summary of the method: (§2)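 Male Wistar rats (170-210 g), housed in pairs with chow and water, were gavaged once daily for 6 days with test lipid in 0.5% (w/v) carboxymethylcellulose at 85 or 250 µmol TTA-equivalent per animal. Controls received palmitic acid in CMC. Plasma triacylglycerol and cholesterol were measured with an enzymatic kit, and liver levels were also determined. Values are mean ± SD, n=5 rats.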

[10] = test system: Rattus norvegicus; assay: Effect on fatty acid composition in Wistar rat assessed as change in liver PUFA level at dose equivalent to 85 umol of tetradecylthioacetic acid, po after 6 days; assay type: functional; summary of the method: as §1
[11] = test system: Rattus norvegicus; assay: Effect on fatty acid composition in Wistar rat assessed as change in liver MUFA level at dose equivalent to 85 umol of tetradecylthioacetic acid, po after 6 days; assay type: functional; summary of the method: as §1
[12] = test system: Rattus norvegicus; assay: Decrease in plasma cholesterol level in po dosed Wistar rat after 6 days; assay type: functional, organism-based; summary of the method: as §2
[13] = test system: Rattus norvegicus; assay: Effect on fatty acid composition in Wistar rat assessed as change in plasma LCn-6/18:2 level at dose equivalent to 85 umol of tetradecylthioacetic acid, po after 6 days; assay type: functional
[14] = test system: Rattus norvegicus; assay: Effect on fatty acid composition in Wistar rat assessed as change in plasma LCPUFA, n-6 level at dose equivalent to 250 umol of tetradecylthioacetic acid, po after 6 days; assay type: functional
[15] = test system: Rattus norvegicus; assay: Effect on fatty acid composition in Wistar rat assessed as change in plasma LCPUFA, n-6 level at dose equivalent to 85 umol of tetradecylthioacetic acid, po after 6 days; assay type: functional
[16] = test system: Rattus norvegicus; assay: Effect on fatty acid composition in Wistar rat assessed as change in liver 18;2, n-6 level at dose equivalent to 85 umol of tetradecylthioacetic acid, po after 6 days; assay type: functional; summary of the method: as §1
[17] = test system: Rattus norvegicus; assay: Effect on fatty acid composition in Wistar rat assessed as change in plasma PUFA level at dose equivalent to 85 umol of tetradecylthioacetic acid, po after 6 days; assay type: functional
[18] = test system: Liver; assay: Drug concentration in Wistar rat liver assessed as tetradecylthioacetic acid at dose equivalent to 85 umol of tetradecylthioacetic acid, po after 6 days; assay type: ADME, organism-based; settings: in vivo, 144 h; summary of the method: as §1
[19] = test system: Rattus norvegicus; assay: Effect on fatty acid composition in Wistar rat assessed as change in liver LCn-6/18:2 level at dose equivalent to 250 umol of tetradecylthioacetic acid, po after 6 days; assay type: functional; summary of the method: as §1
[20] = test system: Rattus norvegicus; assay: Effect on fatty acid composition in Wistar rat assessed as change in plasma saturated fatty acid level at dose equivalent to 85 umol of tetradecylthioacetic acid, po after 6 days; assay type: functional
[21] = test system: Rattus norvegicus; assay: Increase in [1-14C]palmitoyl-CoA oxidation in po dosed Wistar rat liver homogenate after 6 days; assay type: functional, organism-based
Summary of the method: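 Rats were dosed by gastric intubation for 6 days with 85 or 250 µmol TTA-equivalent in 0.5% CMC, with palmitic acid controls. Liver was homogenized in 0.25 M sucrose, 10 mM HEPES pH 7.4, 1 mM EDTA at 0-4 °C. Palmitoyl-CoA oxidation was read as acid-soluble products from [1-14C]-palmitoyl-CoA in the postnuclear fraction. Mean ± SD, n=5.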

[22] = test system: Rattus norvegicus; assay: Effect on fatty acid composition in Wistar rat assessed as change in liver saturated fatty acid level at dose equivalent to 85 umol of tetradecylthioacetic acid, po after 6 days; assay type: functional; summary of the method: as §1
[23] = test system: Rattus norvegicus; assay: Effect on fatty acid composition in Wistar rat assessed as change in liver saturated fatty acid level at dose equivalent to 250 umol of tetradecylthioacetic acid, po after 6 days; assay type: functional; summary of the method: as §1
[24] = test system: Rattus norvegicus; assay: Plasma concentration in Wistar rat assessed as tetradecylthioacetic acid at dose equivalent to 250 umol of tetradecylthioacetic acid, po after 6 days; assay type: ADME, organism-based; settings: in vivo, 144 h
[25] = test system: Rattus norvegicus; assay: Effect on fatty acid composition in Wistar rat assessed as change in plasma 18;2, n-6 level at dose equivalent to 85 umol of tetradecylthioacetic acid, po after 6 days; assay type: functional
[26] = test system: Rattus norvegicus; assay: Effect on fatty acid composition in Wistar rat assessed as change in liver PUFA level at dose equivalent to 250 umol of tetradecylthioacetic acid, po after 6 days; assay type: functional; summary of the method: as §1
[27] = test system: Rattus norvegicus; assay: Effect on fatty acid composition in Wistar rat assessed as change in plasma 18;2, n-6 level at dose equivalent to 250 umol of tetradecylthioacetic acid, po after 6 days; assay type: functional
[28] = test system: Rattus norvegicus; assay: Effect on fatty acid composition in Wistar rat assessed as change in plasma MUFA level at dose equivalent to 85 umol of tetradecylthioacetic acid, po after 6 days; assay type: functional
[29] = test system: Rattus norvegicus; assay: Induction of PPAR-alpha-regulated fatty acyl-CoA oxidase activity in po dosed Wistar rat after 6 days; assay type: functional, organism-based
Summary of the method: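 Rats were dosed by gastric intubation for 6 days at 85 or 250 µmol TTA-equivalent in 0.5% CMC, with palmitic acid controls. Fatty acyl-CoA oxidase was measured in the liver postnuclear fraction by a coupled assay, following H2O2 production as the rise in dichlorofluorescein absorbance with palmitoyl-CoA. Mean ± SD, n=5.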

[30] = test system: Rattus norvegicus; assay: Effect on fatty acid composition in Wistar rat assessed as change in plasma PUFA level at dose equivalent to 250 umol of tetradecylthioacetic acid, po after 6 days; assay type: functional
[31] = test system: Rattus norvegicus; assay: Induction of PPAR-alpha-regulated CPT2 activity in po dosed Wistar rat after 6 days; assay type: functional, organism-based
Summary of the method: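 Wistar rats were dosed orally for 6 days (85 or 250 µmol TTA-equivalent in 0.5% CMC; palmitic acid controls). CPT-II activity was measured in the liver mitochondrial fraction, prepared from sucrose/HEPES pH 7.4/EDTA homogenate at 0-4 °C. Means ± SD from 5 rats per group.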

[32] = test system: Rattus norvegicus; assay: Effect on fatty acid composition in Wistar rat assessed as change in liver LCPUFA, n-6 level at dose equivalent to 250 umol of tetradecylthioacetic acid, po after 6 days; assay type: functional; summary of the method: as §1
[33] = test system: Rattus norvegicus; assay: Effect on fatty acid composition in Wistar rat assessed as change in plasma LCn-6/18:2 level at dose equivalent to 250 umol of tetradecylthioacetic acid, po after 6 days; assay type: functional

CCCCCCCCCCCCCCSCC(=O)OCC(COC(=O)CSCCCCCCCCCCCCCC)OC(=O)CSCCCCCCCCCCCCCC [TRITETRADECYLTHIOACETYL GLYCEROL] was tested, and the Activity [1] was 25.81%, the Activity [2] was 21.63% and the Activity [3] was 2.3%. The Activity [4] was 15.91%, the Drug uptake [5] was 0.51% and the Activity [6] was 34.67%. The Activity [7] was 10.7%, the Activity [8] was “Dose-dependent effect” and the Activity [9] was “Dose-dependent effect”. The Activity [10] was 5.18%, the Activity [11] was 17.27% and the Activity [12] was “Dose-dependent effect”. It also gave an Activity [13] of 0.98%, an Activity [14] of 22.24% and an Activity [15] of 19.08%. For the same compound, the Activity [16] was 11.28%, the Activity [17] was 2.35% and the Drug uptake [18] was 0.69%. For the same compound, the Drug uptake ([18]; in the assay text read “equivalent to 250 umol” for “equivalent to 85 umol”) was 2.04%, the Activity [19] was 2.7% and the Activity [20] was 36.21%. For the same compound, the Activity [21] was “Dose-dependent effect”, the Activity [22] was 39.82% and the Activity [23] was 38.98%. It also gave a Drug uptake [24] of 1.49%, an Activity [25] of 19.73% and an Activity [26] of 4.97%. The Activity [27] was 18.25%, the Activity [28] was 21.8% and the Activity [29] was “Dose-dependent effect”. The Activity [30] was 2.29%, the Activity [31] was “Dose-dependent effect” and the Activity [32] was 28.73%. For the same compound, the Activity [33] was 1.22%.
